The values below come from ChEMBL document CHEMBL1158526, “Labeled 3-aryl-4-indolylmaleimide derivatives and their potential as angiogenic PET biomarkers” (Bioorg Med Chem, 2010).

SMILES strings stand for the structures.

Data set [1] concerns the target T1, Vascular endothelial growth factor receptor 2 (Homo sapiens, UniProt P35968). Particulars: HEK293, 10 uM.
Data set [2] deals with T1, Vascular endothelial growth factor receptor 2. Particulars: HEK293, 20 uM.
A short description of data set [3]: Octanol-phosphate buffered saline partition coefficient, log D at pH 7.4. It is filed as physicochemical. The gist of the method:
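About 200 µCi of the [¹¹C] tracer was taken up in 5 mL n-octanol and mixed with 1 mL phosphate buffer (pH 7.4, 100 mM), a 5:1 octanol:buffer ratio. The mixture was vortexed for 2 min, the phases were separated, and each phase was measured for radioactivity.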

For data set [4], the system named is Blood. Briefly: Metabolic stability in human blood assessed as residual radioactivity at 300 uCi after 30 mins by RP-HPLC. Conditions: 0.5 h. Type of data set: ADME, tissue-based. The procedure, abridged: (§1)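 Fresh human EDTA blood, 1 mL aliquots, was preincubated at 37 °C for 15 min. About 300 µCi of the [¹¹C] tracer was added and samples were held for 0, 30 or 60 min. Samples were centrifuged, and the plasma was extracted with cold THF/ACN (30:70) and centrifuged again. The extract was analysed by RP-HPLC and by RP-TLC (40:60 H₂O:ACN) with phosphor imaging; n = 3.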

Data set [5] relates to Blood. Briefly: Metabolic stability in human blood assessed as residual radioactivity at 300 uCi after 60 mins by RP-HPLC. Particulars: 1 h. It is filed as ADME, tissue-based. The procedure, abridged:
as §1

Data set [6] concerns Blood. The data set is described as follows: Biodistribution in blood of nude mouse bearing human U87MG tumor at 197 +/- 16 uCi, iv after 30 mins. Type of data set: ADME, organism-based. Conditions: in vivo, 0.5 h. The procedure, abridged: (§2)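 Male nude Hsd-Athymic Nude-nu mice (10–12 weeks) with subcutaneous 293/KDR tumors (1.5–2 × 10⁶ cells, 7–21 days) or U87MG.wt EGFR tumors (1.5–4 × 10⁶ cells with 20% Matrigel, 4–20 days). The [¹¹C] tracer was given via the lateral tail vein in 10% ethanol/saline (1.1 ± 0.3 Ci/µmol; 225 ± 11 µL). At 30 or 60 min, blood was drawn from the orbital sinus and organs were excised, weighed and gamma-counted; results are %ID/g, n = 10–12.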

The test system of data set [7] is Blood. Briefly: Biodistribution in blood of nude mouse bearing human U87MG tumor at 197 +/- 16 uCi, iv after 60 mins. It is filed as ADME, organism-based. Conditions: in vivo, 1 h. The gist of the method: as §2
The nature of data set [8]: Biodistribution in tumor of nude mouse bearing human U87MG tumor at 197 +/- 16 uCi, iv after 30 mins. It is filed as ADME, organism-based, Neoplasm. Particulars: in vivo, 0.5 h. The procedure, abridged: as §2
The nature of data set [9]: Biodistribution in tumor of nude mouse bearing human U87MG tumor at 197 +/- 16 uCi, iv after 60 mins. It is filed as ADME, organism-based, Neoplasm. Conditions: in vivo, 1 h. The gist of the method:
as §2

Data set [10] relates to Zone of skin. Briefly: Biodistribution in skin of nude mouse bearing human U87MG tumor at 197 +/- 16 uCi, iv after 30 mins. It is filed as ADME, organism-based. Particulars: in vivo, 0.5 h. The procedure, abridged: as §2
In data set [11] the test system is Zone of skin. The data set is described as follows: Biodistribution in skin of nude mouse bearing human U87MG tumor at 197 +/- 16 uCi, iv after 60 mins. It is filed as ADME, organism-based. Conditions: in vivo, 1 h. The gist of the method: as §2
Data set [12] relates to Bone. Briefly: Biodistribution in bone of nude mouse bearing human U87MG tumor at 197 +/- 16 uCi, iv after 30 mins. Type of data set: ADME, organism-based, Bone element. Conditions: in vivo, 0.5 h. The procedure, abridged: as §2
In data set [13] the test system is Bone. Briefly: Biodistribution in bone of nude mouse bearing human U87MG tumor at 197 +/- 16 uCi, iv after 60 mins. It is filed as ADME, organism-based, Bone element. Conditions: in vivo, 1 h. The gist of the method: as §2
Data set [14] relates to Muscle tissue. The data set is described as follows: Biodistribution in muscle of nude mouse bearing human U87MG tumor at 197 +/- 16 uCi, iv after 30 mins. Type of data set: ADME, organism-based. Particulars: in vivo, 0.5 h. The gist of the method:
as §2

In data set [15] the test system is Muscle tissue. The data set is described as follows: Biodistribution in muscle of nude mouse bearing human U87MG tumor at 197 +/- 16 uCi, iv after 60 mins. It is filed as ADME, organism-based. Particulars: in vivo, 1 h. The gist of the method: as §2
Data set [16] concerns Liver. The data set is described as follows: Biodistribution in liver of nude mouse bearing human U87MG tumor at 197 +/- 16 uCi, iv after 30 mins. Type of data set: ADME, organism-based. Conditions: in vivo, 0.5 h. The procedure, abridged: as §2
Data set [17] concerns Liver. The data set is described as follows: Biodistribution in liver of nude mouse bearing human U87MG tumor at 197 +/- 16 uCi, iv after 60 mins. Type of data set: ADME, organism-based. Particulars: in vivo, 1 h. The procedure, abridged:
as §2

Data set [18] concerns Kidney. Briefly: Biodistribution in kidney of nude mouse bearing human U87MG tumor at 197 +/- 16 uCi, iv after 30 mins. It is filed as ADME, organism-based. Conditions: in vivo, 0.5 h. The procedure, abridged: as §2
For data set [19], the system named is Kidney. Briefly: Biodistribution in kidney of nude mouse bearing human U87MG tumor at 197 +/- 16 uCi, iv after 60 mins. It is filed as ADME, organism-based. Conditions: in vivo, 1 h. The gist of the method:
as §2

Data set [20] concerns Blood. Briefly: Biodistribution in blood of nude mouse bearing human 293/KDR tumor at 197 +/- 16 uCi, iv after 30 mins. It is filed as ADME, organism-based. Conditions: in vivo, 0.5 h. The gist of the method: as §2
For data set [21], the system named is Blood. Briefly: Biodistribution in blood of nude mouse bearing human 293/KDR tumor at 197 +/- 16 uCi, iv after 60 mins. It is filed as ADME, organism-based. Conditions: in vivo, 1 h. The gist of the method:
as §2

The nature of data set [22]: Biodistribution in tumor of nude mouse bearing human 293/KDR tumor at 197 +/- 16 uCi, iv after 30 mins. It is filed as ADME, organism-based, Neoplasm. Conditions: in vivo, 0.5 h. The procedure, abridged:
as §2

A short description of data set [23]: Biodistribution in tumor of nude mouse bearing human 293/KDR tumor at 197 +/- 16 uCi, iv after 60 mins. Type of data set: ADME, organism-based, Neoplasm. Particulars: in vivo, 1 h. The gist of the method: as §2
Data set [24] concerns Zone of skin. The data set is described as follows: Biodistribution in skin of nude mouse bearing human 293/KDR tumor at 197 +/- 16 uCi, iv after 30 mins. Conditions: in vivo, 0.5 h. Type of data set: ADME, organism-based. The procedure, abridged:
as §2

The subject of data set [25] is Zone of skin. The data set is described as follows: Biodistribution in skin of nude mouse bearing human 293/KDR tumor at 197 +/- 16 uCi, iv after 60 mins. Conditions: in vivo, 1 h. Type of data set: ADME, organism-based. The procedure, abridged:
as §2

Data set [26] concerns Bone. The data set is described as follows: Biodistribution in bone of nude mouse bearing human 293/KDR tumor at 197 +/- 16 uCi, iv after 30 mins. Conditions: in vivo, 0.5 h. It is filed as ADME, organism-based, Bone element. The procedure, abridged: as §2
Data set [27] has as its system Bone. Briefly: Biodistribution in bone of nude mouse bearing human 293/KDR tumor at 197 +/- 16 uCi, iv after 60 mins. Particulars: in vivo, 1 h. Type of data set: ADME, organism-based, Bone element. The procedure, abridged: as §2
For data set [28], the system named is Muscle tissue. Briefly: Biodistribution in muscle of nude mouse bearing human 293/KDR tumor at 197 +/- 16 uCi, iv after 30 mins. It is filed as ADME, organism-based. Particulars: in vivo, 0.5 h. The procedure, abridged:
as §2

The test system of data set [29] is Muscle tissue. The data set is described as follows: Biodistribution in muscle of nude mouse bearing human 293/KDR tumor at 197 +/- 16 uCi, iv after 60 mins. It is filed as ADME, organism-based. Conditions: in vivo, 1 h. The procedure, abridged: as §2
The subject of data set [30] is Liver. Briefly: Biodistribution in liver of nude mouse bearing human 293/KDR tumor at 197 +/- 16 uCi, iv after 30 mins. It is filed as ADME, organism-based. Conditions: in vivo, 0.5 h. The gist of the method: as §2
The test system of data set [31] is Liver. Briefly: Biodistribution in liver of nude mouse bearing human 293/KDR tumor at 197 +/- 16 uCi, iv after 60 mins. It is filed as ADME, organism-based. Conditions: in vivo, 1 h. The gist of the method:
as §2

Data set [32] concerns Kidney. Briefly: Biodistribution in kidney of nude mouse bearing human 293/KDR tumor at 197 +/- 16 uCi, iv after 30 mins. It is filed as ADME, organism-based. Conditions: in vivo, 0.5 h. The procedure, abridged:
as §2

The subject of data set [33] is Kidney. Briefly: Biodistribution in kidney of nude mouse bearing human 293/KDR tumor at 197 +/- 16 uCi, iv after 60 mins. Particulars: in vivo, 1 h. It is filed as ADME, organism-based. The gist of the method:
as §2

Data set [34] can be described thus: Metabolic stability in mouse liver microsome assessed as intact compound at 2 to 3 mCi after 15 mins by RP-HPLC. It is filed as ADME. Particulars: liver microsomes, read-out: Stability. The gist of the method:
(§3)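 Tracer (2–3 mCi in 100 µL ethanol) was preincubated with 0.5 mg/mL mouse hepatic microsomes in PBS pH 7.4 at 37 °C for 5 min. Reactions were started with 0.25 mM NADPH and sampled at 0–60 min. Aliquots were loaded on a celite plug and eluted with ethanol, and intact tracer was measured by RP-HPLC.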

Data set [35] can be described thus: Metabolic stability in mouse liver microsome assessed as intact compound at 2 to 3 mCi after 30 mins by RP-HPLC. Type of data set: ADME. Particulars: liver microsomes, read-out: Stability. The procedure, abridged:
as §3

Data set [36] can be described thus: Metabolic stability in mouse liver microsome assessed as intact compound at 2 to 3 mCi after 45 mins by RP-HPLC. Type of data set: ADME. Particulars: liver microsomes, read-out: Stability. The procedure, abridged:
as §3

T1 sequence (P35968 whole entry): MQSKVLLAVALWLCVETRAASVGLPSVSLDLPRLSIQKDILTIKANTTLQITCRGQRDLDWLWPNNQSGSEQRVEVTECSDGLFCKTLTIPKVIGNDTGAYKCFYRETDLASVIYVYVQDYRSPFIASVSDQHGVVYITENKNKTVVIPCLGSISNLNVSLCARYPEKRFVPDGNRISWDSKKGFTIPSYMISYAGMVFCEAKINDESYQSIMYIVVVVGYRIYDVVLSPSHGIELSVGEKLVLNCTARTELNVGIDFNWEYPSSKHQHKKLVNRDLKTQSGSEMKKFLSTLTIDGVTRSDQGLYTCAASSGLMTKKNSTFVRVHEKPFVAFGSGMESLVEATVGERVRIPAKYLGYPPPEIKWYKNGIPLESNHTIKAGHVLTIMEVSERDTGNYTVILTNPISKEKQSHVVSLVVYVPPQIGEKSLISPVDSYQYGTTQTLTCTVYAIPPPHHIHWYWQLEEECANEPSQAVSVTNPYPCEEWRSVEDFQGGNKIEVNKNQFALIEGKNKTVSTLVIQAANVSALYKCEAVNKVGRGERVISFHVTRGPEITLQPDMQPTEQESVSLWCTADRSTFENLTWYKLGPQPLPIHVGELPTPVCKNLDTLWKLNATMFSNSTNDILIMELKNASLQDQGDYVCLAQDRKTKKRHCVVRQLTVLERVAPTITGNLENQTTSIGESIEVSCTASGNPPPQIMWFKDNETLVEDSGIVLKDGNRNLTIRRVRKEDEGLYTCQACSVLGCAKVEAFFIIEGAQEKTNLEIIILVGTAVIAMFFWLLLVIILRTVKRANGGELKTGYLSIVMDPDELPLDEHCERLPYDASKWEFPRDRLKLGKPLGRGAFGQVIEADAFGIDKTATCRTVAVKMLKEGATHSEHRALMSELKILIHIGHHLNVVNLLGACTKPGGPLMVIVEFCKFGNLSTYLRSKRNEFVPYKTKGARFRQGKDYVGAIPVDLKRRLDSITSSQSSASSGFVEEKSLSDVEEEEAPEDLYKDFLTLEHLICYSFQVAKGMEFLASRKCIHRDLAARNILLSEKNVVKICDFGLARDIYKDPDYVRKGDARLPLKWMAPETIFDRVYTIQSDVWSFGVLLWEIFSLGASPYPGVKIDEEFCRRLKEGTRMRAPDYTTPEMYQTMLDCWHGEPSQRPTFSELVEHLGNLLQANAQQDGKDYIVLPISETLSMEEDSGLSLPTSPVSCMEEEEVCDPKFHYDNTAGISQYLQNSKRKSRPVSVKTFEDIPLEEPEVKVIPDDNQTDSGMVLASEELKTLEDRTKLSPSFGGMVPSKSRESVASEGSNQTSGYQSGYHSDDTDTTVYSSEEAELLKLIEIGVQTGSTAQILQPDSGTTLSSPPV

As for `COc1cc(C2=C(c3c[nH]c4ccccc34)C(=O)NC2=O)cc(OC)c1OC` [MALEIMIDE], the Stability in data set [1] turned out to be 72 % ID/g; in [2], 68 % ID/g.

In turn, `COc1cc(C2=C(c3c[nH]c4ccccc34)C(=O)NC2=O)cc(OC)c1O[11CH3]` yielded a logD in data set [3] of 1.99. Also, the Stability with Blood [4] turned out to be 61 % ID/g; in the data set on Blood [5], 62 % ID/g; with Blood [6] it was 0.38 % ID/g; in the data set with Blood [7], 0.29 % ID/g; in data set [8], 0.33 % ID/g; in data set [9], 0.17 % ID/g. For the same compound, the Stability with Zone of skin [10] turned out to be 0.41 % ID/g; in the data set with Zone of skin [11], 0.21 % ID/g; with Bone [12] it was 0.19 % ID/g; in the data set on Bone [13] it was 0.11 % ID/g; with Muscle tissue [14], 0.17 % ID/g; in the data set with Muscle tissue [15], 0.09 % ID/g. For the same compound, the Stability in the data set on Liver [16] was found to be 2.64 % ID/g; in the data set on Liver [17] it was 1.68 % ID/g; with Kidney [18] it was 2.24 % ID/g; in the data set on Kidney [19], 0.79 % ID/g; in the data set with Blood [20], 0.36 % ID/g; in the data set with Blood [21], 0.19 % ID/g. The Stability in data set [22] is given as 0.3 % ID/g; in [23] it was 0.14 % ID/g; in the data set with Zone of skin [24], 0.38 % ID/g; in the data set on Zone of skin [25], 0.14 % ID/g; in the data set with Bone [26] it was 0.15 % ID/g; in the data set on Bone [27] it was 0.09 % ID/g. Also, the Stability in the data set with Muscle tissue [28] came out at 0.2 % ID/g; in the data set with Muscle tissue [29] it was 0.08 % ID/g; in the data set with Liver [30], 2.89 % ID/g; in the data set with Liver [31], 2.95 % ID/g; with Kidney [32], 2.29 % ID/g; with Kidney [33], 0.8 % ID/g. In [34], the remaining at 0.25 h turned out to be 40%. Besides, in data set [35], the remaining at 0.5 h was 25%. The remaining at 0.75 h in data set [36] worked out at 16%.
